High-throughput results: PubChem, The Scripps Research Institute Molecular Screening Center
VIM-2 inhibitor = inhibitors of Pseudomonas aeruginosa VIM-2 metallo-beta-lactamase | purified VIM-2, nitrocefin hydrolysis, epi-absorbance fluorescence | inhibition, % at 5.6 µM | AID 1527 | 0.89% of 290,000 active;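 active = inhibition above the mean of all tested compounds plus 3 SD, cutoff set per screening run, cut at about 7.5% in these data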;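 also: red hydrolysis product quenches plate fluorescence so inhibitors raise well fluorescence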
bovine MsrA act = activators of bovine methionine sulfoxide reductase A; purified bovine MsrA, absorbance read-out; activation, % at 10.6 µM; 0.3% of 360,000 active; in the data active = activation above about 7.5%
IMP-1 inh = inhibitors of Pseudomonas aeruginosa IMP-1 metallo-beta-lactamase | inhibition, % at 5.6 µM | AID 1556 | purified IMP-1, nitrocefin hydrolysis, epi-absorbance fluorescence | 0.45% of 290,000 active;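 active = inhibition above the mean plus 3 SD of all compounds in the same screening run, cut at about 4.5% in these data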
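System: Purified IMP-1 | Read-out basis: Percent enzyme inhibition | Controls: IMP-1 with DMSO as 0%, enzyme-free DMSO as 100% | Replicates: One well per compound | Doses: 5.6 µM nominal single concentration | Detection: Epi-absorbance fluorescence, 480 nm excitation, 530 nm emission | Incubation: 25 °C, 15 min preincubation, 25 min reaction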
PKA-R2B activ = PKA-R2B complex activation. P22694+P31323. PKA-R2B holoenzyme dissociation, Cy5-IP20 fluorescence polarization; R2B truncated from residue 108, S112A mutant; 0% DMSO only, 100% 113 µM cGMP. activation, % at 11.4 µM. 0.079% of 340,000 active;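 active = activation above a cutoff set at the mean over all compounds plus 3 SD, cut at about 18% in these data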;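 also: higher means more holoenzyme dissociation and a rise in polarization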
Target sequence (P31323 whole entry, looked up, other chains not shown, the tested form may be a part): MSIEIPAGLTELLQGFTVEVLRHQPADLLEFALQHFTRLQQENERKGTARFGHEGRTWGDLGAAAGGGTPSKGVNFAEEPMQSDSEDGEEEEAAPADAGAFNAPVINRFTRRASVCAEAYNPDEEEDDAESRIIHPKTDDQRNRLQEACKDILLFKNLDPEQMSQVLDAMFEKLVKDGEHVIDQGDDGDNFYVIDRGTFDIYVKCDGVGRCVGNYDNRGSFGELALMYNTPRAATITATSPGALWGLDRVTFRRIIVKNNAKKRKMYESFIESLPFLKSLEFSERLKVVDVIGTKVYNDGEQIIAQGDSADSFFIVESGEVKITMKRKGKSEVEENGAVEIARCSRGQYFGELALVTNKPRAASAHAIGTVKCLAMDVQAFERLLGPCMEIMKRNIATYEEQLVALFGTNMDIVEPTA
MsrA inh = inhibits bovine methionine sulfoxide reductase A | purified bovine MsrA, absorbance read-out | inhibition, % at 15.5 µM | 0.75% of 360,000 active
PKA-R1A activ = activates the PKA-R1A holoenzyme complex. P00514+P68181. PKA-R1A dissociation, Cy5-IP20 fluorescence polarization; scaled: DMSO 0%, 113 µM cGMP 100%. activation, % at 11.4 µM. 0.083% of 340,000 active. AID 504707;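 active = percent activation above the mean of all tested compounds plus 3 SD, cut at about 19% in these data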;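 also: higher means more PKAc released from R1A so a rise in polarization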
MsrA conf = bovine MsrA inhibition, confirmed; shares compounds with MsrA inh; purified bovine MsrA, absorbance read-out; inhibition, % at 15.5 µM; 41% of 2,300 active; AID 651822;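 also: coupled to thioredoxin reductase with NADPH and selenocystamine and DMSO as substrate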
Large screens that a line does not name were inactive (follow-up assays come after a bar, where shown). A selection: hits, their analogues and other compounds. The true share with any hit is near 2.1%. Rule as the data show it, unless noted: active = inhibition above about 4.5%; inactive = the rest.

c1ccc2nc3c(nc2c1)CCCC3	none
S=c1nc(-c2ccccc2Cl)n(Cc2cccnc2)c2c1CCCC2	MsrA inh 5.9 | MsrA conf 4.7
COc1cc(/C=N/Nc2ccnc(=O)[nH]2)ccc1O	MsrA inh 6.9 | MsrA conf 6.3
CCc1nc(N)c(C#N)c(-c2ccccc2OC)c1C	MsrA inh 4.7 | MsrA conf inactive
O=C(N[C@H](Cc1ccccc1)C(=O)N1CCN(Cc2ccccn2)CC1)[C@H]1O[C@@H](n2ccc(=O)[nH]c2=O)[C@H](O)[C@@H]1O	none (no result: VIM-2 inhibitor, bovine MsrA act, IMP-1 inh, PKA-R2B activ, PKA-R1A activ)
COC(=O)N/N=C/c1cn(Cc2ccc(F)cc2)c2ccccc12	none
Cc1ccc2nc(-c3ccc(C#N)cc3)c(Cc3ccccc3C(F)(F)F)n2c1	none (no result: VIM-2 inhibitor, IMP-1 inh, PKA-R2B activ, PKA-R1A activ)
Cc1c(C(=O)N(C)C)sc2nc(-c3ccccn3)[nH]c(=O)c12	MsrA inh 5.8 | MsrA conf inactive
O=Cc1ccc(-c2ccc(F)cc2)o1	none
CC(=NCc1cccc(Cl)c1)c1nc(-c2ccco2)oc1O	MsrA inh 5.9 | MsrA conf inactive
COc1ccc(/C=C/C(=O)c2ccc(O)cc2)cc1	MsrA inh 5.2 | MsrA conf inactive
O=[N+]([O-])c1cc([N+](=O)[O-])c(N2CCOCC2)cc1NCc1ccccc1	MsrA inh 36.1 | MsrA conf 35.6
CC(=O)Oc1ccc2c3c(c(=O)oc2c1C)CCCC3	none
CC(=O)c1ccc(N2CCN(C(=O)C(=O)c3cn(CC(=O)N4CCOCC4)c4ccccc34)CC2)cc1	MsrA inh 6.8 (no result: VIM-2 inhibitor, IMP-1 inh) | MsrA conf 5.6
CCOC(=O)c1ccc2c(c1)n(CCCS(=O)(=O)[O-])c(/C=C/c1ccc(Cl)cc1)[n+]2CC	MsrA inh 5.6 | MsrA conf 5.4
O=c1[nH]c(-[n+]2ccc3ccccc3c2)c(/C=N/N=C(\[O-])c2ccccc2)s1	none
CCS(=O)(=O)CCSc1nc2ccccc2o1	MsrA inh 6.1 | MsrA conf inactive
COc1cc([N+](=O)[O-])ccc1NC(=S)NNC(=O)c1ccc2c(c1)OCO2	MsrA inh 4.7 | MsrA conf inactive
O=C1c2ccccc2C(=O)c2c1cccc2N1CCCC1	MsrA inh 36.4 | MsrA conf inactive
CCn1cc(/C=C(\NC(=O)c2ccc(OC)c(OC)c2)C(=O)NCCCO)c2ccccc21	MsrA inh 5.8 | MsrA conf inactive
O=C(C[C@@H]1C[C@H]2c3cc(NC(=O)c4cccnc4)ccc3O[C@H]2[C@H](CO)O1)NCc1ccc(Oc2ccccc2)cc1	none (no result: VIM-2 inhibitor, IMP-1 inh)
Cc1[nH]nc2c1C(c1c[nH]c3ccccc13)C(C#N)=C(N)O2 (stereo unspecified)	none (no result: PKA-R2B activ, PKA-R1A activ)
CN(C)S(=O)(=O)n1cc(/C=C(\NC(=O)c2ccccc2F)C(=O)NCCN2CCOCC2)c2ccccc21	none (no result: VIM-2 inhibitor, IMP-1 inh)
Cc1[nH]c(C(=O)N/N=C/c2ccc(N(C)C)cc2)c(C)c1C(=O)N/N=C/c1ccc(N(C)C)cc1	MsrA inh 7.5 | MsrA conf 5.2
CC1(C(=O)NCCc2c[nH]c3ccccc23)CCN1CC1CCCCC1 (stereo unspecified)	none (no result: VIM-2 inhibitor, IMP-1 inh, PKA-R2B activ, PKA-R1A activ)
CCc1c(Cc2cccc(F)c2)ncn1CCc1ccccc1OC	none (no result: VIM-2 inhibitor, bovine MsrA act, IMP-1 inh, PKA-R2B activ, PKA-R1A activ)
O=C(/C=C/c1ccccc1)/C=C/c1ccccc1	MsrA inh 4.9 | MsrA conf inactive
CNS(=O)(=O)c1cccc(C(=O)OCC(=O)c2cc3ccccc3o2)c1	MsrA inh 24 | MsrA conf 19
Cc1nn(-c2ccccc2)c(N)c1N=Nc1ccccc1	MsrA inh 5.3 | MsrA conf inactive
COc1cc(/C=N/NC(=O)CSc2n[nH]c(=O)[nH]c2=O)cc(OC)c1O	MsrA inh 4.8 | MsrA conf inactive
COc1ccc2oc(C(=O)NCC(c3ccco3)N(C)C)c(C)c2c1 (stereo unspecified)	none (no result: VIM-2 inhibitor, IMP-1 inh)
CC(Oc1ccccc1Cl)C(=O)N1CCCN(C)CC1 (stereo unspecified)	none
Cn1c(=O)oc2cc(S(=O)(=O)N3CCC(C(=O)NCCc4ccccc4)CC3)ccc21	none
COc1ccc(C(=NNc2ccccc2C(=O)O)c2ccc(OC)cc2)cc1	MsrA inh 5.1 | MsrA conf inactive
CC(=O)Nc1cncc(-c2cnn(CC(C)C)c2)n1	none (no result: VIM-2 inhibitor, IMP-1 inh, PKA-R2B activ, PKA-R1A activ)
COc1ccccc1NC(=S)NCc1ccc2c(c1)cc(C)n2C	none
CC(Nc1cc(N2CCOCC2)ccc1[N+](=O)[O-])c1ccccc1 (stereo unspecified)	MsrA inh 29.6 | MsrA conf 20.6
COc1ccc(/C=N/N=C(\N)c2nonc2N)cc1	MsrA inh 5.3 | MsrA conf inactive
Cn1c(C(=O)Nc2ccc3c(c2)OCCO3)cc2c(=O)n(C)c3ccccc3c21	none
O=C(O)c1ccccc1NS(=O)(=O)c1ccc(NN=Cc2ccccc2F)c([N+](=O)[O-])c1	PKA-R2B activ 22.6, MsrA inh 5.3 (no result: VIM-2 inhibitor, IMP-1 inh) | MsrA conf inactive
C=CCNc1ncnc2c1ncn2[C@H]1CN(Cc2ccc3c(c2)OCO3)C[C@@H](CO)O1	none (no result: VIM-2 inhibitor, IMP-1 inh, PKA-R2B activ, PKA-R1A activ)
Cc1cc(N2CCc3ccccc32)n2ncnc2n1	MsrA inh 5.3 | MsrA conf inactive
COc1ccc(-c2cc(C(F)(F)F)nc(S(C)(=O)=O)n2)cc1	MsrA inh 5.4 | MsrA conf inactive
CO/N=C/C(C#N)=C/c1ccc(OC)cc1	MsrA inh 6.7 | MsrA conf 4.8
